Assay results: ChEMBL document CHEMBL1146475, “Spasmolytic effects, mode of action, and structure-activity relationships of stilbenoids from Nidema boothii” (J Nat Prod, 2004)
Active and inactive are the calls of the source. The rule behind the calls is not given here.

Legend:
Ileum [1] = experiment: Spasmolytic activity in guinea pig ileum assessed as inhibition of spontaneous contraction relative to papaverine; assay type: functional, Cavia porcellus
Ileum [2] = experiment: Spasmolytic activity in guinea pig ileum assessed as inhibition of spontaneous contraction; assay type: functional, tissue-based; settings: Cavia porcellus
Procedure, shortened: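 Ileum from male guinea-pigs (600-800 g) in Krebs-Henseleit, pH 7.4, isometric tension recorded. After 30 min stabilization and 10 min control period, DMSO-dissolved compound added, one concentration per segment, and recorded 10 min. Inhibition from area under curve of frequency and amplitude. Mean ±SEM of six experiments; IC50 by nonlinear curve fitting.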

Calmodulin (Bos taurus) = Calmodulin (Bos taurus) (UniProt P62157); experiment: Binding affinity to bovine brain calmodulin by electrophoretic mobility assay in presence of calcium chloride
Procedure, shortened: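 CaM pretreated 1.5 h at 30 °C with CaCl2, then test compound (0.33 µg in DMSO) applied; interaction judged from CaM band mobility on 15% polyacrylamide gel electrophoresis.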

[3] = Inhibition of bovine brain CaM-dependent PDE assessed as inorganic phosphate release in presence of bovine brain calmodulin; design: species or system Bos taurus
Procedure, shortened: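 Bovine-brain CaM (0.2 µg) preincubated 3 min with 0.015 units CaM-deficient bovine-brain PDE in buffer with 0.3 units 5′-nucleotidase, 45 mM Tris-HCl, 5.6 mM Mg acetate, 45 mM imidazole, 2.5 mM CaCl2, pH 7.0; reaction started with 100 µL 10.8 mM cAMP, run 30 min. Phosphate measured by Sumner method at 660 nm. IC50 from concentration-inhibition curves, mean ±SEM of at least three experiments.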

Ileum [4] = experiment: Spasmolytic activity in guinea pig ileum assessed as inhibition of spontaneous contraction in presence of L-NAME; assay type: functional, tissue-based; settings: Cavia porcellus
Procedure, shortened: (§1)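 Guinea-pig ileum spontaneous-contraction assay (male, 600-800 g, Krebs-Henseleit pH 7.4, isometric tension, 10 min responses, AUC-based inhibition) run in the presence of L-NAME (500 µM) or ODQ (100 µM). Concentration-response curves as mean ±SEM of six data.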

Ileum [5] = experiment: Spasmolytic activity in guinea pig ileum assessed as inhibition of spontaneous contraction in presence of ODQ; assay type: functional, tissue-based; settings: Cavia porcellus; procedure, shortened: as §1

| Structure (SMILES) | IC50 (Ileum [2]) [nM] | Activity (Calmodulin (Bos taurus)) | IC50 [3] [nM] | Ratio IC50 (Ileum [1]) | Emax (Ileum [2]) [%] | Activity (Ileum [4]) | Activity (Ileum [5]) |
| --- | --- | --- | --- | --- | --- | --- | --- |
| COc1cc2ccc3c(OC)c(O)ccc3c2c(OC)c1O | 450 |  |  |  |  |  |  |
| Oc1ccc(CCc2cc(O)cc(O)c2)cc1 [DIHYDRORESVERATROL] | 1750 | Active |  | 2.42 | 64.1 |  |  |
| COc1cc(O)cc(CCc2ccc(OC)c(O)c2)c1 | 140 | Active | 9000 | 31.33 | 66.5 |  |  |
| COc1cc(O)cc(CCc2cccc(O)c2)c1 [BATATASIN III] | 240 | Active | 13300 | 17.62 | 67.5 | inactive | inactive |
| COc1ccc(Cc2nccc3cc(OC)c(OC)cc23)cc1OC [PAPAVERINE] | 4230 |  |  |  | 91.8 |  |  |
| COc1cc(CCc2ccc(OC)c(OC)c2)cc(OC)c1 | 620 | Active |  | 6.82 | 84.9 |  |  |
| COc1cc(CCc2ccc(O)c(OC)c2)cc(OC)c1 | 1390 | Active |  | 3.05 | 76.4 |  |  |
| CN(C)CCCN1c2ccccc2Sc2ccc(Cl)cc21 [CHLORPROMAZINE] | 180 |  | 10300 | 23.5 | 81.8 |  |  |
| COC1=CC(=O)C2=C(CCc3cc(O)ccc32)C1=O [EPHEMERANTHOQUINONE] |  | Active | 10900 |  |  |  |  |
| COc1cccc(CCc2cc(O)cc(OC)c2)c1 | 1280 | Active |  | 3.3 | 58.6 |  |  |
| COc1cc(O)cc(CCc2ccc(O)c(OC)c2)c1 [GIGANTOL] | 260 | Active | 7000 | 16.26 | 81.3 | inactive | inactive |

More lines, main results first:

| IC50 (Ileum [2]) [nM] | Activity (Calmodulin (Bos taurus)) | IC50 [3] [nM] | Structure (SMILES) | Ratio IC50 (Ileum [1]) | Emax (Ileum [2]) [%] | Activity (Ileum [4]) | Activity (Ileum [5]) |
| --- | --- | --- | --- | --- | --- | --- | --- |
| 2360 | Active |  | Oc1cccc(CCc2cc(O)cc(O)c2)c1 | 1.78 | 78.5 |  |  |
| 140 | Active | 10100 | COc1cc(O)cc(CCc2ccc(O)cc2)c1 | 30.85 | 85 |  |  |
| 960 | Active |  | COc1cccc(CCc2cc(OC)cc(OC)c2)c1 | 4.41 | 75.6 |  |  |
| 1290 | Active | 21200 | COc1ccc(CCc2ccccc2)cc1O | 3.28 | 82.2 |  |  |
| 850 | Active |  | Oc1cc(O)cc(CCc2ccc(O)c(O)c2)c1 | 4.94 | 53.6 |  |  |
| 1490 | Active | 36600 | Oc1cc(O)cc(CCc2ccccc2)c1 [DIHYDROPINOSYLVIN] | 2.84 | 83.3 |  |  |
|  | Active | 3200 | COC1=CC(=O)CC12CCc1cccc(O)c1C2=O (stereo not given) [NIDEMONE] |  |  |  |  |
| 410 |  |  | COc1cc(O)c2c(c1)CCc1cc(O)ccc1-2 [LUSIANTHRIDIN] |  |  |  |  |
| 560 |  |  | COc1cc(CCc2cc(OC)c(O)c(OC)c2)ccc1O [MOSCATILIN] | 7.65 | 73.6 |  |  |
| 580 | Active |  | COc1cc(O)cc(CCc2ccc(OC)c(OC)c2)c1 | 7.32 | 66 |  |  |
| 700 | Active |  | COc1ccc(CCc2cc(O)cc(O)c2)cc1O | 5.99 | 51.8 |  |  |
